Screens from PubChem BioAssay.
Pf Dd2 growth: inhibitors of Plasmodium falciparum Dd2 growth; P. falciparum Dd2 growth, SYBR Green, 72 h; hits give low values; 2.3% of 94,000 active; activity change, % at 10 µM; in the data active = activity change below about -80%
IDH1 R132H inh: IDH1 R132H (human) inhibition; O75874; IDH1 R132H reductase, diaphorase/resazurin fluorescence, 60 min; inhibition, % at 10 µM; 0.18% of 70,000 active; in the data active = inhibition above about 34%;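 also: 0% = DMSO and 100% = no enzyme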
Target sequence (O75874 whole entry R132H): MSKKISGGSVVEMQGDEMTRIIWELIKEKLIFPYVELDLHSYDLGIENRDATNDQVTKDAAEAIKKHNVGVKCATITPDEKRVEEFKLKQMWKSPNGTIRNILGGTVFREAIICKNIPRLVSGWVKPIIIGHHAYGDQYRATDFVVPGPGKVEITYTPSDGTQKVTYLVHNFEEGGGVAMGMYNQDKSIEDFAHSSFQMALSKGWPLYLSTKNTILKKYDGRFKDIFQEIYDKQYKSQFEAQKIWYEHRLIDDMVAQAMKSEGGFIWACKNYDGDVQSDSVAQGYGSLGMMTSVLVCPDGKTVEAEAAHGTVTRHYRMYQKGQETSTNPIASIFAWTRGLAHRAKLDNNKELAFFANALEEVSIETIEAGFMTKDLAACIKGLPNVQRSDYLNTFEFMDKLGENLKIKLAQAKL
Tcruzi prolif: inhibitors of T. cruzi proliferation; 5.9% of 77,000 active; T. cruzi beta-gal in NIH3T3, GalScreen luminescence, 90 h; AID 624255; inhibition, % at 8.34 µM;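 active = mean inhibition above about 93%, with at least 55% of replicates each passing it, limit read from the data, passing the limit was not always enough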
GASC1 inh: blocks human GASC-1 (KDM4C) demethylase activity; GST-KDM4C 2-372, H3K9me3 peptide, LANCE TR-FRET; inhibition, % at 12.5 µM; 0.15% of 96,000 active; Q9H3R0;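 active = mean replicate inhibition above about 25%, with at least 55% of replicates also reaching it, limit read from the data, passing the limit was not always enough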
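Assay system: GST-GASC-1 enzyme fragment 2-372 | Amount: 10 nM enzyme | Medium: HEPES buffer, pH 7.5, plus ascorbate | Reagent: H3K9me3 peptide substrate, Fe(II), 2-oxoglutarate | Doses: Single-point compound screen | Incubation: 30 min demethylation and 1 h detection at room temperature | Measured by: LANCE TR-FRET, excitation 340 nm, emissions 618 and 671 nm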
Active calls of the source: *; · = no result shown; ! = not active in a repeat. This is a sample that favours compounds with a hit; in the whole collection about 5.8% have one here.

SMILES	Pf Dd2 growth	IDH1 R132H inh	Tcruzi prolif	GASC1 inh
COc1ccc(Cl)cc1NC(=O)c1ccccc1N(Cc1ccccc1)S(C)(=O)=O	·	0	·	·
COc1ccc(NC(=O)N(C)C[C@H]2Oc3c(NC(=O)Nc4ccccc4)cccc3C(=O)N([C@H](C)CO)C[C@H]2C)cc1	-86*	·	-7	3
COCC(=O)Nc1ccc2c(c1)[C@H]1C[C@H](CC(=O)NCc3ccc(-c4ccccc4)cc3)O[C@@H](CO)[C@H]1O2	5	-1	47	-1
O=C(C1=C[C@@H](c2csc3ccccc23)C[C@@H](OCc2ccc(CO)cc2)O1)N1CCCCC1	·	0	·	·
CCCC#Cc1cnc2c(c1)C(=O)N([C@H](C)CO)C[C@H](C)[C@@H](CN(C)Cc1cccnc1)O2	-24	100*	-4	64*
C[C@@H]1CN([C@H](C)CO)C(=O)c2cc(NC(=O)CCCN(C)C)ccc2O[C@@H](C)CCCCO[C@@H]1CN(C)Cc1ccc(C(F)(F)F)cc1	-87*	5	49	-1
COc1ccccc1CNC(=O)C[C@@H]1C[C@@H]2c3cc(NC(=O)Cc4ccncc4)ccc3O[C@@H]2[C@H](CO)O1	-47	0	-45	-1
COc1ccc(OC)c(NC(=O)Cn2cnc3sc(C)c(-c4ccc(Cl)cc4)c3c2=O)c1	·	0	·	·
COc1cccc(CN2CC3(CN(CC4CCOCC4)C3)c3c([nH]c4cc(OC)ccc34)[C@H]2CO)c1	-83*	·	·	-3
C[C@H](CO)N1C[C@H](C)[C@@H](CN(C)Cc2cccnc2)Oc2cc(/C=C/c3ccccc3)ccc2S1(=O)=O	-89*	·	·	9
CC(=O)c1ccc(NC(=O)CNS(=O)(=O)c2cccc(Cl)c2)cc1	·	0	·	·
COc1ccc2c3c(n(C)c2c1)[C@H](CO)N(C(=O)C1CC1)CC31CCN(C(=O)Nc2cccc(F)c2)CC1	-82*	·	·	0
O=C(CCCCCCC(=O)Nc1ccccc1O)N/N=C/c1ccc([N+](=O)[O-])s1	·	0	·	·
C[C@@H]1CN([C@H](C)CO)C(=O)c2cc(C#Cc3ccccc3)cnc2O[C@H]1CN(C)C(=O)CCN1CCCCC1	-90*	0	55	-1
C[C@@H]1CN([C@@H](C)CO)C(=O)c2cccc(NC(=O)Nc3ccccc3)c2O[C@H]1CN(C)Cc1ccc(C(=O)Nc2ccccc2N)cc1	-87*	0	89	-2
C[C@H](CO)N1C[C@H](C)[C@@H](CN(C)CC2CC2)Oc2ccc(NC(=O)Nc3ccc4c(c3)OCO4)cc2CC1=O	-83*	1	-38	0
COc1ccc(C#Cc2ccc([C@@H]3[C@H]4CN(C(=O)c5ccncc5)CCCCN4[C@H]3CO)cc2)cc1	-27	·	89	-1
C[C@H](CO)N1C[C@H](C)[C@H](CN(C)C(=O)Nc2ccc3c(c2)OCO3)OCc2ccccc2-c2c(n(C)c3ccccc23)C1=O	-85*	-2	92	2
CC(C)(C)[S@](=O)N1Cc2cc(C(=O)N[C@@H]3CCN(Cc4ccccc4)C3)nc(-c3cccc(-c4cccnc4)c3)c2[C@@H]1CCO	-88*	1	91	-3
O=C(CCCCCC(=O)N/N=C/c1ccccn1)NO	·	0	·	·
C[C@@H]1CN([C@H](C)CO)C(=O)c2c(c3ccccc3n2C)-c2ccccc2CO[C@@H]1CN(C)Cc1cccc(C(F)(F)F)c1	-87*	·	·	-3
COc1cc(O)c(C(=O)c2c(O)cc(C)cc2O)c(C(=O)O)c1	·	12	·	·
COc1cccc(S(=O)(=O)N(C)C[C@H]2OCc3ccccc3-c3c(n(C)c4ccccc34)C(=O)N([C@@H](C)CO)C[C@@H]2C)c1	-83*	·	35	-11
C[C@@H]1CN([C@H](C)CO)C(=O)c2cccc(NC(=O)Nc3ccc(C(F)(F)F)cc3)c2O[C@H]1CN(C)Cc1ccc(C(F)(F)F)cc1	32	-5	62	1
Cc1c(C(N)=O)sc2ncn(CC(=O)Nc3cc(Cl)ccc3Cl)c(=O)c12	·	0	·	·
O=[N+]([O-])c1ccc(OCc2nc(-c3ccccn3)no2)cc1	·	0	·	·
N#Cc1cccc(-c2ccc([C@@H]3[C@H]4CN(C(=O)Nc5cccc(F)c5)CCCCN4[C@H]3CO)cc2)c1	-40	·	93	-1
CC(C)CC#Cc1ccc([C@@H]2[C@@H](CO)N3CCCCN(S(=O)(=O)Cc4ccccc4)C[C@@H]23)cc1	-83*	·	80	1
COc1ccc(C#Cc2ccc3c(c2)[C@@H]2[C@@H](CCN2C(=O)C2CC2)[C@H](CO)N3)cc1	-89*	·	·	-2
COc1ccc(S(=O)(=O)Nc2ccc3c(c2)C(=O)N([C@@H](C)CO)C[C@@H](C)[C@@H](CN(C)S(=O)(=O)c2ccc(Cl)cc2)OCCCC[C@H](C)O3)cc1	-85*	·	92	0
